# Experimental data published in publication PMC6713505 (Science Advances, 2019).
# What was measured:
# [1] = test system: FL transporter-2 (Blon_2202–2204); type: cell-based, B. infantis JCM 1222^T; conditions: for change in concentration of each HMO in culture supernatant (consumption): MS554 expressing FL transporter-2, growth on 0.5% (w/v) purified HMO mixture
# In short: (§1)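 The host was B. longum 105-A ΔlnbX ΔgltA carrying pMSK65, which encodes intracellular HMO-degrading exo-glycosidases. It was transformed with the transporter gene cluster or an empty vector. Cultures grew anaerobically at 37°C in MRS-CS with 0.5% (w/v) purified HMO mixture, Lac, 2′-FL, 3-FL, LDFT or LNFP I. OD600 was followed in technical duplicates. Supernatant HMOs were fluorescence-labelled and measured by HPLC against a maltoheptaose internal standard, in technical triplicates; means ± SD.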
# [2] = test system: FL transporter-1 (Blon_0341–0343); type: cell-based, B. infantis JCM 1222^T; conditions: for change in concentration of each HMO in culture supernatant (consumption): MS554 expressing FL transporter-1, growth on 0.5% (w/v) purified HMO mixture
# In short: as §1
# B. infantis JCM 1222^T = type: cell-based; conditions: 0.5% (w/v) sugar
# In short: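 B. infantis JCM 1222T wild type and FL transporter mutants were grown anaerobically at 37°C in MRS-CS broth (0.34% w/v sodium ascorbate, 0.02% w/v cysteine-HCl). Each broth carried 0.5% (w/v) of Gal, 2′-FL, 3-FL, LDFT, LNFP I or purified HMO mixture. The HMO mixture was purified from pooled breast milk and contained 2% (w/w) Lac impurity. Growth was followed over time in biological duplicates, reported as means ± SD.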
Compound,change in concentration of each HMO in culture supernatant (consumption) [1],change in concentration of each HMO in culture supernatant (consumption) [2],growth of WT and the four mutants of B. infantis (B. infantis JCM 1222^T),"growth on sugar as carbon source ([1]; MS554 expressing FL transporter-2, 0.5% (w/v) sugar, OD600)","growth on sugar as carbon source ([2]; MS554 expressing FL transporter-1, 0.5% (w/v) sugar, OD600)"
lacto-N-difucohexaose (LNDFH) I [LNDFH I],invariant,invariant,–,–,–
"CC(=O)N[C@H]1[C@H](O[C@H]2[C@@H](O)[C@@H](CO)O[C@@H](O[C@H]3[C@H](O)[C@@H](O)C(O)O[C@@H]3CO)[C@@H]2O)O[C@H](CO)[C@@H](O[C@@H]2O[C@H](CO)[C@H](O)[C@H](O)[C@H]2O)[C@@H]1O (mixture of isomers) [LNnT, lacto-N-neotetraose]",invariant,invariant,–,–,–
"CC(=O)N[C@H]1[C@H](O[C@H]2[C@@H](O)[C@@H](CO)O[C@@H](O[C@H]3[C@H](O)[C@@H](O)C(O)O[C@@H]3CO)[C@@H]2O)O[C@H](CO)[C@@H](O)[C@@H]1O[C@@H]1O[C@H](CO)[C@H](O)[C@H](O)[C@H]1O (some centres unmarked) [LNT, lacto-N-tetraose]",invariant,invariant,–,–,–
"O=C[C@H](O)[C@@H](O)[C@@H](O)[C@H](O)CO [Gal, galactose]",–,–,grew at similar rates,–,–
CC(=O)N[C@H]1[C@H](O[C@H]2[C@@H](O)[C@@H](CO)O[C@@H](O[C@@H]([C@H](O[C@@H]3O[C@@H](C)[C@@H](O)[C@@H](O)[C@@H]3O)[C@@H](O)C=O)[C@H](O)CO)[C@@H]2O)O[C@H](CO)[C@@H](O[C@@H]2O[C@@H](C)[C@@H](O)[C@@H](O)[C@@H]2O)[C@@H]1O[C@@H]1O[C@H](CO)[C@H](O)[C@H](O)[C@H]1O [LNDFH II],invariant,invariant,–,–,–
"OC[C@H]1O[C@@H](O[C@H]2[C@H](O)[C@@H](O)C(O)O[C@@H]2CO)[C@H](O)[C@@H](O)[C@H]1O (mixture of isomers) [Lac, lactose]",–,–,–,indistinguishable from the control strain,indistinguishable from the control strain
